High-throughput results as filed in PubChem BioAssay.
Ecoli WT growth – blocks growth of wild type E. coli BW25113; E. coli BW25113 growth inhibition, OD600; inhibition, % at 10 µM; 0.05% of 20,000 active; in the data active = inhibition above about 40%;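 also: bacteria exposed to compound for 20 hours at 37 °C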
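Assay system: Bacterial strain in a whole-cell growth screen | Amount: Inoculum from a 1:1000 dilution of a 1.5 h subculture | Detection: Absorbance at 615 nm as a measure of bacterial growth | Timing: 20 h exposure, 37 °C | Buffer or medium: LB plus kanamycin 50 µg/mL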
* = called active by the depositor. This excerpt belongs to a sample that is enriched for hits.

SMILES | Ecoli WT growth
CN1CCN(S(=O)(=O)c2ccc(NC(=O)c3ccc(Br)s3)cc2)CC1 | -11
CCn1cc(C(=O)OCc2ccc(F)cc2)c(=O)c2ccc(C)nc21 | -8
Cc1ccc(S(=O)(=O)N(C)CC(=O)N2CCCc3ccccc32)cc1 | -23
CC(=O)NCCCc1c[nH]c2ccc(Cl)cc12 | -17
Cc1nc(N2CCc3ccccc32)[nH]c(=O)c1CCC(C)C | -6
Cc1ccc2nc3c(cc(C(N)=S)c(=N)n3CCCOC(C)C)c(=O)n2c1 | -14
O=C(CN1CCOCC1)N1CCN(C(=O)CN2CCOCC2)CC1 | 0
CCn1cc(C(=O)O)c(=O)c2cc(F)c(N3CCNCC3)nc21 | 75*
Nn1c(SCC(=O)Nc2ccccc2)nnc1-c1cccnc1 | -5
Cn1c(=O)c2c(ncn2CC(=O)N2CCN(c3ccc(F)cc3)CC2)n(C)c1=O | 2
COc1cccc(C2C(C(N)=O)=C(C)Nc3nc(-c4ccccc4Cl)nn32)c1 (stereo not drawn) | -2
CCc1ccc(N(C(C)=O)C2C=CS(=O)(=O)C2)cc1 (stereo not drawn) | -20
CCC(=O)N[C@@H]1CC(C(C)(C)NC(=O)CC)CC=C1C (stereo partly drawn) | -3
Clc1ccc(SCCn2ccnc2)cc1 | -5
O=C(NCc1ccco1)C1(S(=O)(=O)c2ccc(Cl)cc2)CC1 | -3
COc1cc(NS(=O)(=O)c2ccc(Br)s2)cc(OC)c1 | 6
CC(C)CN(CC(C)C)C(=O)CS(=O)(=O)Cc1ccccc1 | -7
CN=C1SC(CC(=O)Nc2cc(Cl)ccc2Cl)C(=O)N1C (stereo not drawn) | -26
Cc1ccc2c(C)nc(NC3=NCN(C(C)C)CN3)nc2c1 | 2
CCOc1ccc2sc(NS(=O)(=O)c3ccc(OC)c(OC)c3)nc2c1 | -16
Cc1cc(C)n(C(=O)CNC(=O)COc2ccccc2)n1 | -24
O=C(NCCc1ccccc1)C1CCCN(S(=O)(=O)c2cccs2)C1 (stereo not drawn) | -3
CC1CN(C(=O)c2cccs2)CCN1C(=O)c1cccs1 (stereo not drawn) | -12
COc1ccc(-c2cn3c4c(sc3n2)CCCC4)cc1 | -21
CC1CCc2cc(F)cc3c(=O)c(C(=O)O)cn1c23 (stereo not drawn) | 44*
SMILES | Ecoli WT growth
CCC(NS(=O)(=O)c1ccc(C)cc1)C(=O)Nc1ccc(NC(C)=O)cc1 (stereo not drawn) | -26
Cc1ccc(NC(=O)CC2SC3=NCCCN3C2=O)c(C)c1 (stereo not drawn) | -13
O=S(=O)(Cc1ccc(Cl)cc1)N1CCCC1 | -24
CC1CC(C)CN(Cc2nc(N)nc(Nc3ccc4ccccc4c3)n2)C1 (stereo not drawn) | -17
CCC(=O)c1cc(F)c(N2CCN(C(=O)Cc3ccccc3)CC2)cc1C | -17
O=C1C2CC=CCC2C(=O)N1c1ccc(Cc2ccncc2)cc1 (stereo not drawn) | 17
CC1Cc2cc(/C(O)=C3/C(=O)C(=O)N(CC4CCCO4)C3c3ccco3)ccc2O1 (stereo not drawn) | -20
COc1ccc(N2CCN(Cc3nc4c(c(=O)n(C)c(=O)n4C)n3Cc3ccccc3C)CC2)cc1 | 1
O=C(Cc1c(F)cccc1Cl)N1CCCC1 | 5
CCOCCCNS(=O)(=O)c1ccc(Br)cc1 | -11
O=C(NC1CCCCC1)c1nc2c(nnn2Cc2ccccc2Cl)c(=O)[nH]1 | 3
O=C1CN(C(=O)COC(=O)c2ccccc2NC(=O)c2ccco2)c2ccccc2N1 | 4
CCOC(=O)N1CCN(C(=O)c2cn(CC)c3cc(N4CCN(C)CC4)c(F)cc3c2=O)CC1 | 71*
O=C1C2ON(c3ccc(Cl)cc3)C(c3ccco3)C2C(=O)N1c1ccccc1 (stereo not drawn) | -5
COc1ccc(C(=O)N(Cc2ccco2)C(C(=O)NC2CCCC2)c2ccc(O)cc2)cc1OC (stereo not drawn) | -4
CCN1CCN(C(=O)c2cn(CC)c3ccc(S(=O)(=O)N(C)C)cc3c2=O)CC1 | 5
COc1cc(OC)cc(C(=O)N2c3ccc(F)cc3CCC2C)c1 (stereo not drawn) | 1
CC1CC(C)CN(Cc2nc3c(c(=O)n(C)c(=O)n3C)n2Cc2ccccc2Cl)C1 (stereo not drawn) | 2
CCOc1cc(S(=O)(=O)N2CCN(Cc3ccccc3)CC2)ccc1Br | -12
COCCN1C(=O)C(=O)/C(=C(/O)c2cccc(S(=O)(=O)N(C)C)c2)C12C(=O)N(C)c1ccccc12 (stereo not drawn) | 4
CSCCC(C(=O)Nc1ccc2c(c1)OCO2)N1C(=O)c2ccccc2C1=O (stereo not drawn) | 0
Cc1cn([C@H]2C=C[C@@H](CO)O2)c(=O)[nH]c1=O | 2
CCn1cc(C(=O)O)c(=O)c2cc(F)c(N3CCNCC3)cc21 | 76*
Cc1noc(C)c1C(=O)Nc1sc(C)c(C)c1C#N | -2
O=C(O)c1c(Cl)c(Cl)c(Cl)c(Cl)c1C(=O)N1CCOCC1 | 4
SMILES | Ecoli WT growth
COc1ccccc1N1CCN(S(=O)(=O)c2ccc(Cl)s2)CC1 | 3
O=C(NCC1CCCO1)C1CC(c2ccc(Cl)c(Cl)c2)=NO1 (stereo not drawn) | -1
CCCC(=O)c1c(NC(C)C)cc(C)oc1=O | -4
CCN1CCN(C(=O)Nc2cccc(C(F)(F)F)c2)CC1 | -11
CC1(C2(O)CC(c3ccccc3)ON2)CCCCC1 (stereo not drawn) | 9
O=C1CC(Cc2ccccc2)C(=O)N1CCCn1ccnc1 (stereo not drawn) | -3
CC1=C(C(=O)Nc2cccc(C)n2)C(c2ccc3c(c2)OCO3)C2=C(CC(c3ccco3)CC2=O)N1 (stereo not drawn) | 6
CCN(CC)S(=O)(=O)c1cc(C(=O)n2cccn2)c(Cl)cc1Cl | 5
COc1ccc(S(=O)(=O)NCCSCc2ccco2)cc1Cl | -6
CC(CC(=O)NCc1ccccc1)C1CCCO1 (stereo not drawn) | 2
CCOc1cc(NC(=O)c2ccco2)c(OCC)cc1NC(=O)CCc1ccc(OC)cc1 | 5
CCCCCn1c(=NC(C)=O)c(C#N)cc2c(=O)n3cccc(C)c3nc21 | -14
Cc1ccc(S(=O)(=O)Cn2nnnc2CN(Cc2ccco2)CC2CCCO2)cc1 (stereo not drawn) | 10
CCOC(=O)N1CCN(Cc2nc(N)nc(Nc3ccc(Oc4ccccc4)cc3)n2)CC1 | -19
C=CCn1c(SCc2ccccc2C#N)nnc1-c1ccccc1O | -9
Cc1cc(N2C(=O)C3C4C=CC(C4)C3C2=O)ccc1Br (stereo not drawn) | 5
CCn1cc(C(=O)NCc2ccco2)c(=O)c2cc(F)c(N3CCN(C(=O)c4ccco4)CC3)cc21 | 10
O=c1[nH]c(NCc2ccco2)nnc1Cc1ccccc1Cl | 1
CCn1cc(C(=O)O)c(=O)c2ccc(C)nc21 | 26
CCC(=O)c1ccc(OCCSc2ncccn2)cc1 | -15
